This note sets out measurements from ChEMBL document CHEMBL1135427, “Osteoadsorptive bisphosphonate derivatives of fluoroquinolone antibacterials” (2002).

One assay deals with Escherichia coli. Description: Antibacterial activity determined as minimal inhibitory concentration (MIC) against Escherichia coli OKI 35034. Format: functional. The procedure, abridged:
(§1)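 Agar dilution. Compounds were dissolved in 0.2% NaHCO3, or in DMSO if insoluble, and mixed into molten agar at 50 °C. After the agar set, bacterial suspension was streaked onto the surface. MIC was read after 48 h of incubation at 37 °C.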

Assay [1] has as its system Helicobacter pylori. Description: Antibacterial activity determined as minimal inhibitory concentration (MIC) against Helicobacter pylori HIH 27604. The class given is functional. The essentials: as §1
The subject of assay [2] is Helicobacter pylori. Description: Antibacterial activity determined as minimal inhibitory concentration (MIC) against Helicobacter pylori HIH 27606. Format: functional. The procedure, abridged:
as §1

In the next assay the test system is Pseudomonas aeruginosa. Nature of the assay: Antibacterial activity determined as minimal inhibitory concentration (MIC) against Pseudomonas aeruginosa ATCC 27853. Format: functional. The essentials: as §1
Assay [3] can be described thus: Antibacterial activity determined as minimal inhibitory concentration (MIC) against […] OKI 60002. Format: functional. The procedure, abridged: as §1
Another assay has as its system Salmonella typhi. Nature of the assay: Antibacterial activity determined as minimal inhibitory concentration (MIC) against Salmonella typhi OKI 10084. The class given is functional, Salmonella enterica subsp. enterica serovar Typhi. The settings on record: Salmonella enterica. The essentials: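 Agar dilution against a laboratory strain. Compounds were dissolved in 0.2% NaHCO3, or in DMSO if insoluble, and mixed into molten agar at 50 °C. Bacterial suspension was streaked onto the solidified agar. Plates were incubated 48 h at 37 °C. MIC was taken as the lowest concentration inhibiting bacterial growth.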

Assay [4] deals with Staphylococcus epidermidis. Description: Antibacterial activity determined as minimal inhibitory concentration (MIC) against Staphylococcus epidermidis ATCC 110001. The class given is functional. The procedure, abridged:
as §1

The subject of another assay is Enterococcus faecalis. Nature of the assay: Antibacterial activity determined as minimal inhibitory concentration (MIC) against Streptococcus faecalis OKI 80171. The class given is functional. The essentials:
as §1

The subject of assay [5] is Staphylococcus aureus. Description: Antibacterial activity determined as minimal inhibitory concentration (MIC) against Staphylococcus aureus ATCC 25923. The class given is functional. The essentials:
as §1

Assay [6] deals with Aggregatibacter actinomycetemcomitans. Description: Antibacterial activity determined as minimal inhibitory concentration (MIC) against Actinobacillus actinomycetecommitans ATCC 29527. The class given is functional. The essentials:
as §1

The subject of assay [7] is Staphylococcus aureus. Description: Antibacterial activity determined as minimal inhibitory concentration (MIC) against Staphylococcus aureus ATCC 12598. The class given is functional. The essentials: as §1
Assay [8] relates to Staphylococcus aureus. Nature of the assay: Antibacterial activity determined as minimal inhibitory concentration (MIC) against Methicillin resistant Staphylococcus aureus. The class given is functional.
In assay [9] the test system is Staphylococcus aureus. Nature of the assay: Antibacterial activity determined as minimal inhibitory concentration (MIC90) against Methicillin sensitive Staphylococcus aureus. The class given is functional. The essentials: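 Broth microdilution on clinical isolates. Compounds were serially diluted from 256 to 0.5 μg/mL. Log-phase bacteria were added (A540 = 0.15 × 10^7 cfu/mL) and incubated 18 h at 37 °C, then growth was inspected macroscopically. MIC was the lowest concentration inhibiting growth. MIC90 was calculated across multiple isolates from median MIC ±1 SD using the z statistic.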

Assay [10] has as its system Aggregatibacter actinomycetemcomitans. Nature of the assay: Antibacterial activity determined as minimal inhibitory concentration (MIC) against Actinobacillus actinomycetecommitans ATCC 29527; value ranges from 1-2. The class given is functional. The essentials: as §1
The test system of assay [11] is Staphylococcus aureus. Nature of the assay: Antibacterial activity determined as minimal inhibitory concentration (MIC) against Staphylococcus aureus ATCC 12598; value ranges from 8-16. Format: functional. The essentials:
as §1

Assay [12] has as its system Staphylococcus aureus. Description: Antibacterial activity determined as minimal inhibitory concentration (MIC) against Staphylococcus aureus ATCC 25923; value ranges from 8-16. The class given is functional. The essentials:
as §1

In brackets after ≈: the same amount, converted by molar mass.

With `CCOP(=O)(OCC)C(N1CCN(c2cc3c(cc2F)c(=O)c(C(=O)O)cn3C2CC2)CC1)P(=O)(OCC)OCC`, the MIC in the assay with Escherichia coli is 0.78 µg/mL (≈ 1.26 µM); in the assay with Helicobacter pylori [1], 25 µg/mL (≈ 40.5 µM); against Helicobacter pylori [2] it was 25 µg/mL (≈ 40.5 µM); against Pseudomonas aeruginosa, greater than 100 µg/mL; in assay [3] it was 25 µg/mL (≈ 40.5 µM); in the assay with Salmonella typhi, 0.78 µg/mL (≈ 1.26 µM). Moreover, the MIC in assay [4] was found to be 6.25 µg/mL (≈ 10.1 µM); against Enterococcus faecalis, 50 µg/mL (≈ 81 µM); in the assay with Staphylococcus aureus [5], 12.5 µg/mL (≈ 20.2 µM).

A word on the MIC90: it is an inhibitory concentration at the 90% level, which refers to growth in some studies and to a panel of isolates in others. Read a high MIC90 as weaker potency. Take `CCOP(=O)(OCC)C(CN1CCN(c2cc3c(cc2F)c(=O)c(C(=O)O)cn3C2CC2)CC1)P(=O)(OCC)OCC`: the MIC in assay [6] is less than 0.25 µg/mL; with Escherichia coli, less than 0.39 µg/mL; in the assay with Helicobacter pylori [1], 0.78 µg/mL (≈ 1.24 µM); against Helicobacter pylori [2], less than 0.39 µg/mL; in the assay with Pseudomonas aeruginosa, 3.12 µg/mL (≈ 4.94 µM); in [3], less than 0.39 µg/mL. Further, the MIC with Salmonella typhi was less than 0.39 µg/mL; in [4], 0.78 µg/mL (≈ 1.24 µM); in the assay with Enterococcus faecalis, 3.12 µg/mL (≈ 4.94 µM); with Staphylococcus aureus [7], 1 µg/mL (≈ 1.58 µM); against Staphylococcus aureus [5], 3.12 µg/mL (≈ 4.94 µM); in the assay with Staphylococcus aureus [8] it was greater than 8 µg/mL. The same compound showed an MIC90 against Staphylococcus aureus [9] of 3.91 µg/mL (≈ 6.19 µM).

Take `O=C(O)c1cn(C2CC2)c2cc(N3CCN(CC(P(=O)(O)O)P(=O)(O)O)CC3)c(F)cc2c1=O`: the MIC in assay [10] is 2 µg/mL (≈ 3.85 µM); with Escherichia coli, 0.78 µg/mL (≈ 1.5 µM); against Helicobacter pylori [1], 3.12 µg/mL (≈ 6.01 µM); in the assay on Helicobacter pylori [2], 0.78 µg/mL (≈ 1.5 µM); in the assay on Pseudomonas aeruginosa it was 25 µg/mL (≈ 48.1 µM); in assay [3] it was less than 0.39 µg/mL. For the same compound, the MIC in the assay with Salmonella typhi is 0.78 µg/mL (≈ 1.5 µM); in assay [4], 25 µg/mL (≈ 48.1 µM); in the assay on Enterococcus faecalis it was 50 µg/mL (≈ 96.3 µM); in the assay with Staphylococcus aureus [11] it was 16 µg/mL (≈ 30.8 µM); in the assay on Staphylococcus aureus [8] it was greater than 8 µg/mL; in the assay with Staphylococcus aureus [12] it was 16 µg/mL (≈ 30.8 µM). The MIC90 in the assay with Staphylococcus aureus [9] is 51.3 µg/mL (≈ 98.8 µM).

On to `O=C(O)c1cn(C2CC2)c2cc(N3CCN(C(P(=O)(O)O)P(=O)(O)O)CC3)c(F)cc2c1=O`, for which the MIC against Escherichia coli was less than 0.39 µg/mL; against Helicobacter pylori [1], 12.5 µg/mL (≈ 24.7 µM); against Helicobacter pylori [2], 12.5 µg/mL (≈ 24.7 µM); in the assay with Pseudomonas aeruginosa, 25 µg/mL (≈ 49.5 µM); in assay [3], 6.25 µg/mL (≈ 12.4 µM); with Salmonella typhi, 0.78 µg/mL (≈ 1.54 µM). Besides, the MIC in assay [4] was found to be 25 µg/mL (≈ 49.5 µM); in the assay on Enterococcus faecalis it was 100 µg/mL (≈ 198 µM); in the assay with Staphylococcus aureus [5] it was 50 µg/mL (≈ 98.9 µM).

For `O=C(O)c1cn(C2CC2)c2cc(N3CCNCC3)c(F)cc2c1=O` [CIPROFLOXACIN], the MIC in assay [6] is 0.25 µg/mL (≈ 0.754 µM); against Escherichia coli it was less than 0.39 µg/mL; in the assay on Helicobacter pylori [1] it was 0.78 µg/mL (≈ 2.35 µM); in the assay with Helicobacter pylori [2], less than 0.39 µg/mL; against Pseudomonas aeruginosa, 3.12 µg/mL (≈ 9.42 µM); in assay [3], less than 0.39 µg/mL. The MIC in the assay with Salmonella typhi is less than 0.39 µg/mL; in assay [4], 0.78 µg/mL (≈ 2.35 µM); against Enterococcus faecalis it was 3.12 µg/mL (≈ 9.42 µM); against Staphylococcus aureus [7], 2 µg/mL (≈ 6.04 µM); with Staphylococcus aureus [5] it was 1.56 µg/mL (≈ 4.71 µM); with Staphylococcus aureus [8], greater than 8 µg/mL. Besides, the MIC90 with Staphylococcus aureus [9] turned out to be 1.65 µg/mL (≈ 4.98 µM).
